Results taken from ChEMBL document CHEMBL4610004, “Lipidated α/Sulfono-α-AA heterogeneous peptides as antimicrobial agents for MRSA” (Bioorg Med Chem, 2020).
Values after ≈ are worked out from the molar mass of the structure shown. Active and inactive are the calls of the source. The calls are words filed in the database; no cut-off is given here.

Experiments:
[1] = tested on: Staphylococcus aureus; experiment: Antibacterial activity against methicillin-resistant Staphylococcus aureus ATCC 33591 assessed as reduction in bacterial growth incubated for 18 hrs by broth microdilution method; details: ATCC 33591, 18 h
[2] = Hemolytic activity in human RBC assessed as hemoglobin release incubated for 1 hr; format: ADME, cell-based, Erythrocyte; details: red blood cells (erythrocytes)
Method in brief: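 Human red blood cells washed in PBS, pelleted at 1000g for 10 min, resuspended at 5% v/v. Compound serially diluted two-fold (50 µL) and mixed with 50 µL of the RBC suspension. Incubated 1 h at 37 °C, centrifuged 10 min at 3500 rpm, supernatant diluted with PBS, hemoglobin read at 540 nm. PBS defines 0% and 0.1% Triton X-100 defines 100% hemolysis. HC50 reported.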

[3] = Selectivity index, ratio of HC50 for human RBC to MIC for methicillin-resistant Staphylococcus aureus ATCC 33591; format: toxicity; details: red blood cells (erythrocytes)
Method in brief: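 Selectivity = HC50 / MIC. For HC50, PBS-washed human RBCs (spun 1000g, 10 min) are diluted to 5% v/v and mixed 1:1 with twofold peptide dilutions. After 1 h at 37 °C, plates are spun and the diluted supernatant is read at 540 nm. PBS sets 0% and 0.1% Triton X-100 sets 100% hemolysis. MIC is by OD600 broth microdilution, 18 h, 37 °C.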

[4] = tested on: Staphylococcus aureus; experiment: Induction of cell membrane disruption in methicillin-resistant Staphylococcus aureus ATCC 33591 assessed as increase in depolarization measured for 30 mins by DiSC3 dye based fluorescence assay; format: organism-based
Method in brief: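 Mid-log cells are washed in 5 mM HEPES then 5 mM glucose. They are resuspended (10⁸ CFU/mL) in HEPES/glucose/KCl 1:1:1 with 2 µM DiSC3. Fluorescence (ex 622, em 670 nm) is monitored 30 min at room temperature until minimal. Peptide is then added and the fluorescence rise followed as depolarization. Three trials, each in duplicate.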

[5] = tested on: Staphylococcus aureus; experiment: Induction of cell membrane disruption in methicillin-resistant Staphylococcus aureus ATCC 33591 assessed as increase in PI-positive cells at 5 ug/ml incubated for 2 hrs by DAPI and PI dye based fluorescence microscopy; format: organism-based
Method in brief: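 Mid-log MRSA is incubated at 37 °C with peptide (5 µg/mL); the methods give 4 h and the legend gives 2 h. Cells are pelleted (3000g, 15 min) and PBS-washed. They are stained with DAPI (10 µg/mL, 0 °C, 15 min, dark), washed, then stained with PI (5 µg/mL). Untreated cells serve as controls. Imaged by optical microscopy at 100×.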

[6] = tested on: Staphylococcus aureus; experiment: Bactericidal activity against methicillin-resistant Staphylococcus aureus ATCC 33591 assessed as reduction in bacterial colonies formation at 12.5 ug/ml incubated for 120 min followed by dilution of the suspension and further incubation for 20 hrs on agar plate by time kill assay; format: functional, organism-based
Method in brief: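 Bacteria are exposed to a range of peptide concentrations and sampled at 0, 10, 20, 30, 60 and 120 min. At each time point 100 µL of suspension is taken, diluted, and plated on agar for 20 h at 37 °C. Colonies are counted and expressed as log CFU/mL versus time. Done in triplicate.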

| SMILES | MIC [1] | further results |
| --- | --- | --- |
| CCCCCCCCCCCCCCCC(=O)N[C@@H](CCCCN)C(=O)NCCN([C@@H](C)C(N)=O)S(=O)(=O)c1ccccc1 | 5 µg/mL (≈ 7.84 µM) | – |
| CCCCCCCCCCCCCCCC(=O)N[C@@H](CCCCN)C(=O)NCCN([C@@H](C)C(=O)NCCN([C@@H](C)C(N)=O)S(=O)(=O)c1ccccc1)S(=O)(=O)c1ccccc1 | 2 µg/mL (≈ 2.24 µM) | – |
| CCCCCCCCCCCCCCCC(=O)N[C@@H](CCCCN)C(=O)NCCN([C@@H](C)C(=O)NCCN([C@@H](C)C(=O)NCCN([C@@H](C)C(N)=O)S(=O)(=O)c1ccccc1)S(=O)(=O)c1ccccc1)S(=O)(=O)c1ccccc1 | 10 µg/mL (≈ 8.72 µM) | – |
| CCCCCCCC(=O)N[C@@H](CCCCN)C(=O)NCCN([C@@H](C)C(N)=O)S(=O)(=O)c1ccc(Cl)cc1 | > 25 µg/mL | – |
| CCCCCCCCCC(=O)N[C@@H](CCCCN)C(=O)NCCN([C@@H](C)C(N)=O)S(=O)(=O)c1ccc(Cl)cc1 | > 25 µg/mL | – |
| CCCCCCCCCCCCCCCC(=O)N[C@@H](CCCCN)C(=O)NCCN([C@@H](C)C(=O)NCCN([C@@H](C)C(=O)NCCN([C@@H](C)C(N)=O)S(=O)(=O)c1ccc(Br)cc1)S(=O)(=O)c1ccc(Br)cc1)S(=O)(=O)c1ccc(Br)cc1 | > 25 µg/mL | – |
| CCCCCCCCCCCCCCCC(=O)N[C@@H](CCCCN)C(=O)NCCN([C@@H](C)C(N)=O)S(=O)(=O)c1ccc(Br)cc1 | 2 µg/mL (≈ 2.79 µM) | – |
| CCCCCCCCCCCCCCCC(=O)N[C@@H](CCCCN)C(=O)NCCN([C@@H](C)C(=O)NCCN([C@@H](C)C(N)=O)S(=O)(=O)c1ccc(Br)cc1)S(=O)(=O)c1ccc(Br)cc1 | 5 µg/mL (≈ 4.76 µM) | – |
| CCCCCCCCCCCCCCCC(=O)N[C@@H](CCCCN)C(=O)NCCN([C@@H](C)C(=O)NCCN([C@@H](C)C(N)=O)S(=O)(=O)c1ccc(Cl)cc1)S(=O)(=O)c1ccc(Cl)cc1 | 10 µg/mL (≈ 10.4 µM) | – |
| CCCCCCCCCCCCCCCC(=O)N[C@@H](CCCCN)C(=O)NCCN([C@@H](C)C(N)=O)S(=O)(=O)c1ccc(Cl)cc1 | 1 µg/mL (≈ 1.49 µM) | HC50 at 1 h [2]: 62.5 µg/mL; selectivity ratio [3]: 62.5; Activity [4]: Active; Activity [5]: Active; Activity [6]: Active |
| CCCCCCCCCCCCCC(=O)N[C@@H](CCCCN)C(=O)NCCN([C@@H](C)C(N)=O)S(=O)(=O)c1ccc(Cl)cc1 | 5 µg/mL (≈ 7.76 µM) | – |
| CCCCCCCCCCCC(=O)N[C@@H](CCCCN)C(=O)NCCN([C@@H](C)C(N)=O)S(=O)(=O)c1ccc(Cl)cc1 | 5 µg/mL (≈ 8.11 µM) | – |
| CCCCCCCCCCCCCCCC(=O)N[C@@H](CCCCN)C(=O)NCCN([C@@H](C)C(=O)NCCN([C@@H](C)C(=O)NCCN([C@@H](C)C(N)=O)S(=O)(=O)c1ccc(Cl)cc1)S(=O)(=O)c1ccc(Cl)cc1)S(=O)(=O)c1ccc(Cl)cc1 | > 25 µg/mL | – |
